Measurements published in ChEMBL document CHEMBL1121913, “Inactivation of liver alcohol dehydrogenases and inhibition of ethanol metabolism by ambivalent active-site-directed reagents” (J Med Chem, 1981).

What was measured:
[1] = target: T1, Alcohol dehydrogenase (Equus caballus) (UniProt P00327+P00328); assay: The compound was tested for the ability to inactivate horse liver alcohol dehydrogenase in the presence of 1 mM NAD+(K
[2] = (§1) The compound was tested for the ability to inactivate horse liver alcohol dehydrogenase in the presence of 0.2 mM NAD+K
[3] = target: T1, Alcohol dehydrogenase (Equus caballus); assay: as §1
[4] = target: T2, Alcohol dehydrogenase (Homo sapiens) (UniProt P07327+P08319+P00325+P00326+P40394+P11766+P28332); assay: The compound was tested for the ability to inactivate human liver alcohol dehydrogenase in the absence of NAD+K
In short: (§2)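 Human liver ADH, purified on carboxymethyl- and DEAE-cellulose plus (NH₄)₂SO₄ (60%) with 5% ethanol throughout, ethanol dialysed out. Inactivation at 25 °C in 0.1 M Na₂P₂O₇, pH 8, enzyme about 0.2 mg/mL, 0.2 mM reagent; NAD⁺ added 1 min before reagent where used. Apparent second-order constant calculated assuming first order in reagent.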

[5] = The compound was tested for the ability to inactivate mouse liver alcohol dehydrogenase in the absence of NAD+K
In short: (§3)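 Mouse liver ADH, fourfold purified ((NH₄)₂SO₄ 45–65% cut, DEAE-cellulose), incubated at about 0.2 mg/mL with 0.2 mM reagent in 0.1 M Na₂P₂O₇ pH 8, 25 °C; coenzyme, when present, added 1 min before inactivator. Apparent second-order rate constant derived assuming reaction first order in reagent.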

[6] = The compound was tested for the ability to inactivate mouse liver alcohol dehydrogenase in the presence of 1 mM NAD+K; in short: as §3
[7] = Percent inhibition of Alcohol dehydrogenase activity in mice liver at dose 0.13 mmol/kg; assay type: tissue-based
In short: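 Male Swiss-Webster mice (20–25 g), fed, given one ip dose of reagent suspended in sterile 0.9% saline, then ethanol 3 g/kg ip (40% w/v in saline) 22–24 h later. Liver removed once blood ethanol approached zero, chilled, homogenized, clarified by centrifugation. ADH activity taken as initial-velocity difference, ethanol/NAD⁺ assay minus same assay with 10 mM pyrazole, per mg protein. Four or five mice per group.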

[8] = The compound was tested for the ability to inactivate rat liver alcohol dehydrogenase in the absence of NAD+K
In short: (§4)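 Rat liver enzyme purified 15-fold ((NH₄)₂SO₄ 35–75%, DEAE-cellulose). Inactivation with 0.2 mM reagent, 0.1 M pyrophosphate buffer pH 8, 25 °C, enzyme near 0.2 mg/mL; NAD⁺ preincubated 1 min with enzyme before reagent addition. Apparent second-order constants computed on assumption of first-order dependence on reagent.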

[9] = The compound was tested for the ability to inactivate rat liver alcohol dehydrogenase in the presence of 1 mM NAD+K; in short: as §4
[10] = (§5) Percent inhibition of Alcohol dehydrogenase activity in rat liver at dose 0.13 mmol/kg; assay type: tissue-based
In short: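 Male Sprague-Dawley rats (160–200 g), two per experiment; compound suspended in sterile 0.9% saline, single i.p. dose 22–24 h before i.p. ethanol 2 g/kg (40% w/v in saline). Tail-vein blood ethanol by GC (1-propanol internal standard); elimination rate = β slope × dose/extrapolated zero-time level. Liver ADH afterwards: homogenate activity with ethanol/NAD⁺ minus 10 mM pyrazole control, per mg protein.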

[11] = target: T1, Alcohol dehydrogenase (Equus caballus); assay: The compound was tested for the ability to inactivate horse liver alcohol dehydrogenase in the absence of NAD+(K
Mus musculus [12] = assay: (§6) Percent inhibition of rate of ethanol metabolism in mice at dose 0.13 mmol/kg; assay type: functional
In short: (§7)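 Mice (male Swiss-Webster, fed) dosed ip with reagent in saline 22–24 h before ethanol 3 g/kg ip. Tail-vein blood (5 µL) deproteinized with Ba(OH)₂/ZnSO₄, 1-propanol internal standard, analyzed by GC with flame-ionization detection. Elimination slope fitted excluding absorption (1–2 h), multiplied by r (dose / theoretical zero-time blood level) to give metabolic rate. Four or five mice per group.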

Mus musculus [13] = assay: Percent inhibition of recovery of rotarod performance in mice at dose 0.13 mmol/kg; assay type: functional
In short: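 Mice trained to hang on a 2-cm rod rotating at 7 rpm, two 15-min periods. Reagent given ip 22 h before ethanol 3 g/kg; five mice per dose, five vehicle controls. Impairment = 100(15 − minutes on rod)/15, probit-transformed; t1/2 for regaining 50% performance by regression. Inhibition = [t1/2(treated) − t1/2(control)]/t1/2(treated).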

[14] = Toxic effect in mice; assay type: toxicity, organism-based; details: mouse, in vivo
In short: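 Male Swiss-Webster mice (20–25 g); single i.p. dose of compound suspended in sterile 0.9% saline. Acute lethality scored over 24 h; LD₅₀ with limits at p ≤ 0.05 from three doses on 15 mice.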

[15] = Toxic effect in rats; assay type: toxicity, organism-based; details: rat, in vivo
In short: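 Male Sprague-Dawley rats (160–200 g), two per dose; single i.p. dose of compound suspended in sterile 0.9% saline. Acute lethality scored over 24 h after dosing.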

Rattus norvegicus = assay: Percent inhibition of rate of ethanol metabolism in rats at dose 0.13 mmol/kg; assay type: functional
In short: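 Rats (male Sprague-Dawley, fed) pretreated ip with reagent suspended in saline 22–24 h before ethanol 2 g/kg ip. Serial 5 µL tail-vein samples, Ba(OH)₂/ZnSO₄ deproteinization with 1-propanol internal standard, GC-FID. Metabolic rate = blood-ethanol decline slope × ratio of dose to extrapolated zero-time blood level. Two rats per experiment.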

[16] = target: T2, Alcohol dehydrogenase (Homo sapiens); assay: The compound was tested for the ability to inactivate human liver alcohol dehydrogenase in the presence of 1 mM NAD+K; in short: as §2
[17] = target: T1, Alcohol dehydrogenase (Equus caballus); assay: The compound was tested for the ability to inactivate horse liver alcohol dehydrogenase in the presence of 1 mM NAD+k
[18] = target: T1, Alcohol dehydrogenase (Equus caballus); assay: The compound was tested for the ability to inactivate horse liver alcohol dehydrogenase in the absence of NAD+k
[19] = target: T1, Alcohol dehydrogenase (Equus caballus); assay: The compound was tested for the ability to inactivate horse liver alcohol dehydrogenase in the presence of 1 mM NAD+K
[20] = target: T2, Alcohol dehydrogenase (Homo sapiens); assay: The compound was tested for the ability to inactivate human liver alcohol dehydrogenase in the presence of 1 mM NAD+k; in short: as §2
[21] = as §6; details: in the assay text read “0.48 mmol/kg” for “0.13 mmol/kg”; in short: as §7
[22] = as §5; assay type: tissue-based; remark: listed apart in the source
In short: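 Fed male Sprague-Dawley rats (160–200 g) received a single ip saline-suspended reagent dose, then ethanol 2 g/kg ip (40% w/v in saline) 22–24 h afterwards. Liver excised when blood ethanol neared zero, homogenized on ice, centrifuged. Activity = initial rate with ethanol and NAD⁺ minus rate in control assay containing 10 mM pyrazole, expressed per mg protein. Two rats per experiment.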

Structure (SMILES)	Rate constant [3]	Rate constant [4]	Rate constant [5]	Rate constant [8]	Rate constant [9]	Rate constant [17]	Rate constant [18]	Rate constant [20]	other results
NC(=O)CCCc1ccc(NC(=O)CBr)cc1	2.67 M⁻¹ s⁻¹	0.09 M⁻¹ s⁻¹	0.6 M⁻¹ s⁻¹	0.583 M⁻¹ s⁻¹	1.17 M⁻¹ s⁻¹	–	–	–	Rate constant [1]: 3.17 M⁻¹ s⁻¹; Rate constant [2]: 2.67 M⁻¹ s⁻¹; Rate constant [6]: 1 M⁻¹ s⁻¹; inhibition [7]: 21%; inhibition [10]: 21%; Rate constant [11]: 0.667 M⁻¹ s⁻¹; inhibition in vivo at 130 µmol/kg (Mus musculus [12]): 20%; inhibition in vivo at 130 µmol/kg (Mus musculus [13]): 58%; LD50 [14]: 210 µmol/kg; LD50 [15]: 130 µmol/kg; inhibition in vivo at 130 µmol/kg (Rattus norvegicus): 26%; Rate constant [16]: 5.33 M⁻¹ s⁻¹
O=C(O)CBr	–	0.0133 M⁻¹ s⁻¹	0.163 M⁻¹ s⁻¹	0.217 M⁻¹ s⁻¹	0.0133 M⁻¹ s⁻¹	0.0015 M⁻¹ s⁻¹	0.138 M⁻¹ s⁻¹	–	–
NC(=O)CCCc1ccc(NC(=O)CCl)cc1	0.0267 M⁻¹ s⁻¹	–	–	–	–	–	–	–	Rate constant [19]: 0.0417 M⁻¹ s⁻¹
O=C(O)CCCCCCCCCCNC(=O)CBr	–	3.83 M⁻¹ s⁻¹	0.147 M⁻¹ s⁻¹	0.152 M⁻¹ s⁻¹	0.0667 M⁻¹ s⁻¹	0.05 M⁻¹ s⁻¹	0.717 M⁻¹ s⁻¹	23.3 M⁻¹ s⁻¹	–
CS(=O)(=O)OCC(=O)Nc1ccc(CCCC(N)=O)cc1	0.217 M⁻¹ s⁻¹	–	–	–	–	–	–	–	Rate constant [19]: 0.4 M⁻¹ s⁻¹; inhibition [7]: 38%; inhibition [21]: 43%; inhibition [22]: 35%; inhibition in vivo at 130 µmol/kg (Mus musculus [13]): 70%; LD50 [14]: > 480 µmol/kg; LD50 [15]: > 480 µmol/kg; inhibition in vivo at 130 µmol/kg (Rattus norvegicus): 15%
O=C(O)CCCCCCCNC(=O)CBr	–	0.112 M⁻¹ s⁻¹	0.0817 M⁻¹ s⁻¹	0.2 M⁻¹ s⁻¹	0.0667 M⁻¹ s⁻¹	0.12 M⁻¹ s⁻¹	0.105 M⁻¹ s⁻¹	0.833 M⁻¹ s⁻¹	–
O=C(O)CCCCCCCCNC(=O)CBr	–	0.383 M⁻¹ s⁻¹	0.0817 M⁻¹ s⁻¹	0.2 M⁻¹ s⁻¹	0.2 M⁻¹ s⁻¹	0.0817 M⁻¹ s⁻¹	0.167 M⁻¹ s⁻¹	4 M⁻¹ s⁻¹	–
